# Calls of active or inactive are those of the source. The rule behind the calls is not given here.
# Assays:
# BV-2 [1] = test: Antiinflammatory activity in mouse BV2 cells assessed as inhibition of LPS-induced NO production at 10 uM after 24 hrs by Griess reaction; type: functional; settings: BV-2, 24 h
# In short: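 BV-2 microglial cells were activated with 100 ng/ml LPS for 24 h with compound at 10 µM. Medium nitrite was measured by Griess reaction. The value is mean inhibition of NO production relative to the LPS control, from three experiments.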
# BV-2 [2] = test: Antiinflammatory activity in mouse BV2 cells assessed as inhibition of LPS-induced NO production after 24 hrs by Griess reaction; type: functional, cell-based; settings: BV-2, 24 h
# In short: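 Murine BV-2 microglia stimulated with LPS at 100 ng/ml for 24 h with or without compound. Nitrite, a soluble oxidation product of NO, was measured in the culture medium by Griess reaction.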
# BV-2 [3] = test: Antiinflammatory activity in mouse BV2 cells assessed as inhibition of LPS-induced iNOS protein expression at 10 uM after 6 hrs by Western blotting
# [4] = molecular target: T1, Nitric oxide synthase, inducible (Mus musculus) (UniProt P29477); test: Inhibition of iNOS activity in LPS-stimulated mouse BV2 cells after 12 hrs; type: cell-based; settings: BV-2
# T1 sequence (whole entry): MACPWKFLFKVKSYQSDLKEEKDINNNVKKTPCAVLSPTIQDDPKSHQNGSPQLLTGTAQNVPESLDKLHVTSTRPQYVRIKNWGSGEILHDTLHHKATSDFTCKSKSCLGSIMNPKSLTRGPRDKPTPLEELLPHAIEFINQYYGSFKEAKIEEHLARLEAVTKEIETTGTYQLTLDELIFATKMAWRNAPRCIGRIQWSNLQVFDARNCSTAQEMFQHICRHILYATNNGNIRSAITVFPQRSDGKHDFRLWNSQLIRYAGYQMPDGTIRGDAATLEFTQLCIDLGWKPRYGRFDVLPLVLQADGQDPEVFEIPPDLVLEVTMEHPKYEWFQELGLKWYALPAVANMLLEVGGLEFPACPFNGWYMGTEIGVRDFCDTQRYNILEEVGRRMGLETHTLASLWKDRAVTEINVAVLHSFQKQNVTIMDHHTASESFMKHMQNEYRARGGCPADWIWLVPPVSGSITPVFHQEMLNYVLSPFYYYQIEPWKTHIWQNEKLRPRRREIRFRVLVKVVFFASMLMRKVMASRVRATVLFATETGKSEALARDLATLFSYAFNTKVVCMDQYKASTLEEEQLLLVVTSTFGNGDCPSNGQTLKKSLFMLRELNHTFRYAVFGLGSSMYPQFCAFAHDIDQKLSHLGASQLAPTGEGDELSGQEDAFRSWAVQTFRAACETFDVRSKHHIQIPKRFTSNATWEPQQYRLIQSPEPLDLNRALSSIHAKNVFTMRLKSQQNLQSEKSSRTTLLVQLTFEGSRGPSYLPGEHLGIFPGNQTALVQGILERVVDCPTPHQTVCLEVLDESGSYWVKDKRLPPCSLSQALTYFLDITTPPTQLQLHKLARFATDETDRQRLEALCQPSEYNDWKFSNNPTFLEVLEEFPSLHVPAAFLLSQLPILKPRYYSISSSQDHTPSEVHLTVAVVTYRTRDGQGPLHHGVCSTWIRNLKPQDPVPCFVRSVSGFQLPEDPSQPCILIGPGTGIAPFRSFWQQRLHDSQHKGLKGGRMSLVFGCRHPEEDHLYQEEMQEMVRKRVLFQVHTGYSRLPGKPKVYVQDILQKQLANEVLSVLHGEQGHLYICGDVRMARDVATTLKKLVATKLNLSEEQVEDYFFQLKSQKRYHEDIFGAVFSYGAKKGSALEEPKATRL
# In short: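 Intact-cell iNOS activity assay. BV-2 cells (4 × 10⁶) were pre-induced with LPS at 100 ng/ml for 12 h, washed twice with PBS, then replated at 2 × 10⁶ cells/well. They were incubated with various compound concentrations for a further 12 h. Supernatant NO was read by Griess reaction.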
# [5] = Cytotoxicity against mouse BV2 cells; type: cell-based, BV-2; settings: read-out: INH
# In short: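 Viability of murine BV-2 microglia, stimulated with LPS at 100 ng/ml for 24 h with or without compound, was measured by MTT assay.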
SMILES,inhibition at 10 µM (BV-2 [1]),IC50 (BV-2 [2]),inhibition (BV-2 [3]),inhibition [4],cytotoxicity [5]
CC1(c2cccc(Cl)c2)CC(c2cccc(Cl)c2)=Nc2ccccc2N1 (configuration not stated),21.2%,23.2 µM,,,
Cc1ccc(C2=Nc3ccccc3NC(C)(c3ccc(C)cc3)C2)cc1 (configuration not stated),34.6%,14 µM,,,
CC1(c2ccsc2)CC(c2ccsc2)=Nc2ccccc2N1 (configuration not stated),13.2%,35.2 µM,,,
CC1(c2cccs2)CC(c2cccs2)=Nc2ccccc2N1 (configuration not stated),70.3%,7 µM,inactive,Active,
CC1(c2ccccc2[N+](=O)[O-])CC(c2ccccc2[N+](=O)[O-])=Nc2ccccc2N1 (configuration not stated),24.9%,23.2 µM,,,
CC1(c2ccc(Cl)cc2)CC(c2ccc(Cl)cc2)=Nc2ccccc2N1 (configuration not stated),28.2%,,,,28.2%
CCC1=Nc2ccccc2NC(C)(CC)C1 (configuration not stated),27.4%,15.2 µM,,,
CC1=Nc2ccccc2NC(C)(C)C1,28.6%,14.3 µM,,,
CC1(c2ccccc2)CC(c2ccccc2)=Nc2ccccc2N1 (configuration not stated),59.8%,9.4 µM,,,
CC(C)C1=Nc2ccccc2NC(C)(C(C)C)C1 (configuration not stated),26.3%,16.6 µM,,,

# From ChEMBL document CHEMBL1177758, “Anti-neuroinflammatory activity of 1,5-benzodiazepine derivatives” (Bioorg Med Chem Lett, 2010)
